Measurements taken from ChEMBL document CHEMBL1122117, “Pyridazinones. 1. Synthesis and antisecretory and antiulcer activities of thio amide derivatives” (1982).

Tests used:
Rattus norvegicus [1] = assay: Antiulcer activity as dose required to inhibit 50% gastric juice secretions in male Wistar rats after intraduodenally administration.; assay type: functional; conditions: intraduodenal
Rattus norvegicus [2] = assay: Antiulcer activity in male Wistar rats for 50% inhibition of stress induced gastric lesions after peroral administration.; assay type: functional; conditions: Stomach, po
In short: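 Stress ulcer model. Male Wistar rats of 200–220 g, ten per group, were dosed orally, then immobilized in a stress cage and immersed in a water bath. The stomach was removed 7 h later and summed lesion lengths gave the ulcer index (mm). ED50 by Litchfield–Wilcoxon.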

Rattus norvegicus [3] = assay: Inhibition of gastric antisecretory activity in the pylorus-ligated rat at a dose of 100 mg/kg administered intraduodenally; assay type: functional; conditions: Stomach, route intraduodenal
In short: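 Shay pylorus-ligated rats, fasted, six per group, ligated under ether. A single intraduodenal dose of 100 mg/kg was given in 1% carboxymethylcellulose, against a vehicle control. The stomach was removed 7 h later, juice volume measured, and free acid titrated with 0.1 N NaOH to pH 3.0 as hourly output. Results are given as percent inhibition versus control.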

Rattus norvegicus [4] = assay: Effective dose required for gastric antisecretory activity in the pylorus-ligated rat after intraduodenal administration.; assay type: functional; conditions: Stomach
In short: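 Pylorus ligated under ether in fasted rats, six per group. Test agents were given intraduodenally at several dose levels in 1% carboxymethylcellulose, with a vehicle control group. After 7 h the gastric juice volume was measured and titrated with 0.1 N NaOH to pH 3.0 for free acid, as hourly output per rat. ED50 was calculated.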

Rattus norvegicus [5] = assay: Antiulcer activity in male Donry rat for 50% inhibition of aspirin induced gastric lesions after intraduodenal administration.; assay type: functional; conditions: Stomach
In short: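 Aspirin ulcer model. Male Donryu rats of 200–220 g were food-deprived 24 h, ten per group, pylorus-ligated, then dosed intraduodenally. Ten min later they received oral aspirin 100 mg/kg in 1% carboxymethylcellulose. At 7 h the summed lengths of glandular lesions gave the ulcer index (mm). ED50 by Litchfield–Wilcoxon.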

Rattus norvegicus [6] = assay: Percent inhibition of gastric antisecretory activity in the pylorus-ligated rat at a dose of 100 mg/kg administered intraduodenally; assay type: functional; conditions: Stomach, route intraduodenal
In short: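 Fasted rats in groups of six, pylorus ligated under ether anaesthesia (Shay method); compound in 1% carboxymethylcellulose, or vehicle alone, given intraduodenally at 100 mg/kg. Stomach removed 7 h after abdominal closure. Gastric juice volume measured, and free acid titrated with 0.1 N NaOH to pH 3.0. Hourly free-acid output per rat expressed as percent inhibition versus vehicle controls.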

Rattus norvegicus [7] = organism: Rattus norvegicus; assay: animal or person; conditions: Stomach, intraduodenal
Rattus norvegicus [8] = organism: Rattus norvegicus; assay: animal or person; conditions: Stomach, intraduodenal; remark: listed apart in the source

SMILES	inhibition in vivo at 100 mg/kg (Rattus norvegicus [3]) [%]	ED50 (Rattus norvegicus [4]) [mg/kg]	also measured
Cc1cc(-c2ccccc2)nn(CCC(=N)S)c1=O	60.2	66.7	ED50 (Rattus norvegicus [1]): 32 mg/kg; ED50 (Rattus norvegicus [2]): > 50 mg/kg; ED50 (Rattus norvegicus [5]): 73.1 mg/kg
O=c1ccc(-c2ccccc2)nn1CC/C(S)=N/CO			inhibition in vivo at 100 mg/kg (Rattus norvegicus [6]): 5.1%
Cc1cc(=O)n(CCC(=N)S)nc1-c1ccccc1	32	> 100	
Cc1ccc(=O)n(CCCCC(=N)S)n1	29.5	> 100	
Cc1ccc(-c2ccc(=O)n(CCC(=N)S)n2)cc1	18.2		
CC(Cn1nc(-c2ccccc2)ccc1=O)C(=N)S (stereo not drawn)	86.4	28.1	ED50 (Rattus norvegicus [1]): 18.2 mg/kg; ED50 (Rattus norvegicus [2]): 36.1 mg/kg; ED50 (Rattus norvegicus [5]): 35 mg/kg
N=C(S)CCCCCN1N=C(c2ccccc2)CCC1=O	48.5	100	
NC(=O)CCn1nc(-c2ccccc2)ccc1=O	-2.8		
CC/N=C(\S)CCn1nc(-c2ccccc2)ccc1=O	50.3	100	
N=C(S)CCCCCCN1N=C(c2ccccc2)CCC1=O	68.3	58.8	ED50 (Rattus norvegicus [1]): 24.8 mg/kg; ED50 (Rattus norvegicus [2]): 23 mg/kg; ED50 (Rattus norvegicus [5]): 72.3 mg/kg
Cc1ccc(=O)n(C(C)CC(=N)S)n1 (stereo not drawn)	32.5	> 100	
CC(CN1N=C(c2ccccc2)CCC1=O)C(=N)S (stereo not drawn)	28.2		
N=C(S)CCN1N=C(c2ccccc2)CCC1=O	38.2	> 100	
N=C(S)CCN1N=C(c2cccs2)CCC1=O	58.5	77.3	
CC1=NN(CC(C)C(=N)S)C(=O)CC1 (stereo not drawn)	15.6		
N=C(S)CCn1nc(-c2ccccc2)ccc1=S	62.3	73.4	
N=C(S)CCCCN1N=C(c2ccccc2)CCC1=O	50.2	100	
N=C(S)CCn1nc(-c2ccccc2)c2ccccc2c1=O	73.3	66.5	
N=C(S)CCn1ncccc1=O	28.8	> 100	
CC(CC(=N)S)n1ncccc1=O (stereo not drawn)	38.8	> 100	
N=C(S)CCCCCn1nc(-c2ccccc2)ccc1=O	91.4	23.3	ED50 (Rattus norvegicus [1]): 9.2 mg/kg; ED50 (Rattus norvegicus [2]): 10.2 mg/kg; ED50 (Rattus norvegicus [5]): 18.2 mg/kg
N=C(S)CCn1nc2c(cc1=O)CCc1ccccc1-2	1.6		
N=C(S)CCn1nc(-c2ccccc2)ccc1=O	53.7	87.3	ED50 (Rattus norvegicus [1]): 23.2 mg/kg; ED50 (Rattus norvegicus [2]): 34.5 mg/kg; ED50 (Rattus norvegicus [5]): 53.5 mg/kg

SMILES	inhibition in vivo at 100 mg/kg (Rattus norvegicus [3]) [%]	ED50 (Rattus norvegicus [4]) [mg/kg]	also measured
O=C(O)CCn1nc(-c2ccccc2)ccc1=O	26.1		
Cc1ccc(=O)n(CCC#N)n1	-0.2		
COc1ccc2cc(-c3ccc(=O)n(CCC(=N)S)n3)ccc2c1	48.9	100	
CN(C)C(=S)CCCCCn1nc(-c2ccccc2)ccc1=O	58.2	100	
N=C(S)CCn1[nH]c(=O)ccc1=O	-13.4		
C/N=C(\S)C(C)Cn1ncccc1=O (stereo not drawn)	50.2	100	ED50 (Rattus norvegicus [1]): 40 mg/kg; ED50 (Rattus norvegicus [2]): > 50 mg/kg; ED50 (Rattus norvegicus [5]): 68.5 mg/kg
CC1=NN(C(C)CC(=N)S)C(=O)CC1 (stereo not drawn)	17.4		
N=C(S)CCn1ncccc1=S	50	100	
N=C(S)CCCN1N=C(c2ccccc2)CCC1=O	50.3	100	
Cc1ccc(=O)n(CC(=N)S)n1	31.5	> 100	
N=C(S)CCCn1nc(-c2ccccc2)ccc1=O	75.6	31.9	ED50 (Rattus norvegicus [1]): 15.5 mg/kg; ED50 (Rattus norvegicus [2]): 10.5 mg/kg; ED50 (Rattus norvegicus [5]): 38 mg/kg
Cc1ccc(=S)n(CCC(=N)S)n1	48.5	100	
N=C(S)Cn1nc(-c2ccccc2)ccc1=O	5.5		
N=C(S)CCn1nc(-c2ccc(Cl)c(Cl)c2)ccc1=O	55.8	78.1	
N=C(S)CCn1nc(-c2ccc(Cl)cc2)ccc1=O	42.5	> 100	
CNC(=O)CCn1nc(-c2ccccc2)ccc1=O	3.5		
CC(CC(=N)S)N1N=C(c2ccccc2)CCC1=O (stereo not drawn)	9.2		
CC(Cn1ncccc1=S)C(=N)S (stereo not drawn)	-1		
C/N=C(\S)CC(C)n1ncccc1=O (stereo not drawn)	42.7	> 100	
N=C(S)CCCCCCn1nc(-c2ccccc2)ccc1=O	33.9	> 100	
C/N=C(/S)CCCCCn1nc(-c2ccccc2)ccc1=O	92.3	25.2	ED50 (Rattus norvegicus [1]): 15 mg/kg; ED50 (Rattus norvegicus [2]): 18.3 mg/kg; ED50 (Rattus norvegicus [5]): 45.5 mg/kg
Cc1ccc(=O)n(CCCC(=N)S)n1	36.3	> 100	
N#CCCn1nc(-c2ccccc2)ccc1=O	10.1		

SMILES	inhibition in vivo at 100 mg/kg (Rattus norvegicus [3]) [%]	ED50 (Rattus norvegicus [4]) [mg/kg]	also measured
Cc1ccc(=O)n(CCCCCCC(=N)S)n1	29.5	> 100	
CC1=NN(CCC(=N)S)C(=O)CC1	34.8	> 100	
N=C(S)CCN1N=C(c2ccc(Cl)c(Cl)c2)CCC1=O	47.2	> 100	
O=c1ccc(-c2ccccc2)nn1CCC(=S)N1CCCC1	38.2	> 100	
CC(Cn1ncccc1=O)C(=N)S (stereo not drawn)	40.3	> 100	
N=C(S)CCN1N=C(c2ccc(Cl)cc2)CCC1=O	43.1	> 100	
Cc1ccc(=O)n(CCC(N)=O)n1	-2.9		
Cc1ccc(=O)n(CCC(=N)S)n1	73.9	43.2	ED50 (Rattus norvegicus [1]): 51.3 mg/kg; ED50 (Rattus norvegicus [2]): > 50 mg/kg; ED50 (Rattus norvegicus [5]): > 100 mg/kg
N=C(S)CCCCn1nc(-c2ccccc2)ccc1=O	33.8	> 100	
Cc1ccc(=O)n(CCCCCC(=N)S)n1	36.6	> 100	
C/N=C(\S)CCn1ncccc1=O	30.7	> 100	
CCOC(=O)CCn1nc(-c2ccccc2)ccc1=O	6.3		
COc1ccc(-c2ccc(=O)n(CCC(=N)S)n2)cc1	20.7	> 100	
N=C(S)CCn1ncc2ccccc2c1=O	58.3	90.1	
CC(CC(=N)S)n1nc(-c2ccccc2)ccc1=O (stereo not drawn)	15.5		
Cc1ccc(=O)n(CC(C)C(=N)S)n1 (stereo not drawn)	30.2	> 100	
CN(C)C(=S)CCn1nc(-c2ccccc2)ccc1=O	46		
N=C(S)CCn1nc(-c2cccs2)ccc1=O	50.2	100	
O=c1cccnn1CCC(=S)N1CCCC1	29.7	> 100	
C/N=C(\S)CCn1nc(-c2ccccc2)ccc1=O	68.2	58.5	ED50 (Rattus norvegicus [1]): 50.1 mg/kg; ED50 (Rattus norvegicus [2]): 28.3 mg/kg; ED50 (Rattus norvegicus [5]): 66.3 mg/kg
CN1[C@@H]2CC[C@H]1C[C@@H](OC(=O)C(CO)c1ccccc1)C2.O=S(=O)(O)O (stereo partly drawn) [ATROPINE SULFATE]			ED50 (Rattus norvegicus [7]): 1.1 mg/kg; ED50 (Rattus norvegicus [8]): 0.9 mg/kg; ED50 (Rattus norvegicus [5]): 4.5 mg/kg
CN/C(=N\CCSCc1nc[nH]c1C)NC#N [CIMETIDINE]			ED50 (Rattus norvegicus [2]): 43.2 mg/kg; ED50 (Rattus norvegicus [7]): > 100 mg/kg
